High-throughput results: PubChem, several laboratories
ANO1 activ: mouse TMEM16A channel activation, primary screen | Q8BHY3 | HEK293 TMEM16A/YFP-H148Q/I152L, iodide quench fluorescence; stronger effect = lower value | AID 623877 | B-score at 10 µM | 340,000 compounds, 0.3% hits;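 active means fluorescence-ratio B-score plate-corrected deviation score at least 3 library SD below zero, with starting fluorescence score within 5 deviations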;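 further: channel opened by trigger with iodide after compound preincubation; score built on the fluorescence ratio of max minus min over baseline; more negative score means more quench and so TMEM16A activation or potentiation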
DAGLB inh: blocks human DAGLB lipase activity. Q8NCG7. HEK293T DAGLB membrane lysate, EnzChek fluorogenic substrate. inhibition, % at 5.17 µM. 340,000 compounds, 0.059% hits. AID 504411; in the data active means inhibition above about 34%;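 further: 0% = enzyme with vehicle and 100% = wells lacking enzyme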
MT1-MMP act inh: blocks activation of human MT1-MMP | HT1080 RFP-PRO-GFP cells, GFP/RFP ratio fluorescence, overnight; percent of plate control window, DMSO zero | GFP/RFP ratio change, % at 20 µM | 360,000 compounds, 0.061% hits | AID 651647;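 active means GFP/RFP ratio change of at least 30% with cell ATP level not reduced by more than half and red fluorescence within 50% of control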
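Assay system: HT1080 cells carrying an RFP-PRO-GFP reporter | Dosing: Single dose of 20 µM compound, 1% DMSO final | Incubation: Cells overnight before dosing, compound overnight, 37 °C, 5% CO2 | Evaluation: GFP/RFP fluorescence ratio | Control set: DMSO and RFP-L50D-GFP cell wells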
TMEM16A inh: mouse TMEM16A channel inhibition, primary screen. Q8BHY3. HEK293 TMEM16A/YFP iodide influx fluorescence, ionomycin. normalized B-score (activity score, 25-100; higher = stronger inhibition) at 10 µM. 310,000 compounds, 1.2% hits;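 active means ratio plate-corrected score three or more library SD toward inhibition, starting fluorescence score within five deviations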;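 further: score derived from kinetic fluorescence span divided by baseline fluorescence per well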
TMEM16A reconf: reconfirmed blocker of mouse TMEM16A calcium-activated chloride channel; inhibition, % at 10 µM; 2,300 compounds, 39% hits; shares compounds with TMEM16A inh; HEK293 TMEM16A/YFP-H148Q, iodide quench fluorescence; ionomycin added to raise cell calcium; AID 652189;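 active means mean duplicate percent inhibition, scaled so buffer wells are 0 and the reference blocker 100, over three buffer SD above buffer mean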
HEK293 Ca mobil: counter-screen for TMEM16A inhibitors: effect on calcium mobilization. AID 652231. shares compounds with TMEM16A inh. calcium response (% of ionomycin), % at 10 µM. TMEM16A/YFP HEK293, Fluo4 calcium mobilization. 2,300 compounds, 2% hits;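 active means duplicate-averaged calcium signal over 20% of the ionomycin maximum, relative to buffer baseline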;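 further: each well's signal is peak minus trough fluorescence divided by its pre-addition baseline; 0% = buffer wells and 100% = ionomycin wells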
Parental YFP cnt: parental YFP-HEK293 iodide quench counter-screen activity; shares compounds with TMEM16A inh; ionomycin; YFP ratio F(max-min)/F0 at 10 µM; 2,300 tested, under 10 active;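 active means yellow fluorescent protein signal ratio exceeding the buffer control mean by over 5 SD of those controls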;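 further: ratio is mean of duplicate wells from kinetic YFP trace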
ClC-1 inh: selectivity of TMEM16A inhibitors: inhibition of rat ClC-1 chloride channel; shares compounds with TMEM16A inh; CHO ClC-1-YFP, iodide influx fluorescence quench; iodide control reads 0, buffer control 100; ratio percent, % at 10 µM; 2,300 tested, under 10 active;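 active means duplicate-mean ratio percent above the mean of iodide-only control wells, which defines zero, plus 5 of their SD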;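 further: higher percent means stronger block of ClC-1 iodide influx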
Target sequence (P35524 whole entry, looked up): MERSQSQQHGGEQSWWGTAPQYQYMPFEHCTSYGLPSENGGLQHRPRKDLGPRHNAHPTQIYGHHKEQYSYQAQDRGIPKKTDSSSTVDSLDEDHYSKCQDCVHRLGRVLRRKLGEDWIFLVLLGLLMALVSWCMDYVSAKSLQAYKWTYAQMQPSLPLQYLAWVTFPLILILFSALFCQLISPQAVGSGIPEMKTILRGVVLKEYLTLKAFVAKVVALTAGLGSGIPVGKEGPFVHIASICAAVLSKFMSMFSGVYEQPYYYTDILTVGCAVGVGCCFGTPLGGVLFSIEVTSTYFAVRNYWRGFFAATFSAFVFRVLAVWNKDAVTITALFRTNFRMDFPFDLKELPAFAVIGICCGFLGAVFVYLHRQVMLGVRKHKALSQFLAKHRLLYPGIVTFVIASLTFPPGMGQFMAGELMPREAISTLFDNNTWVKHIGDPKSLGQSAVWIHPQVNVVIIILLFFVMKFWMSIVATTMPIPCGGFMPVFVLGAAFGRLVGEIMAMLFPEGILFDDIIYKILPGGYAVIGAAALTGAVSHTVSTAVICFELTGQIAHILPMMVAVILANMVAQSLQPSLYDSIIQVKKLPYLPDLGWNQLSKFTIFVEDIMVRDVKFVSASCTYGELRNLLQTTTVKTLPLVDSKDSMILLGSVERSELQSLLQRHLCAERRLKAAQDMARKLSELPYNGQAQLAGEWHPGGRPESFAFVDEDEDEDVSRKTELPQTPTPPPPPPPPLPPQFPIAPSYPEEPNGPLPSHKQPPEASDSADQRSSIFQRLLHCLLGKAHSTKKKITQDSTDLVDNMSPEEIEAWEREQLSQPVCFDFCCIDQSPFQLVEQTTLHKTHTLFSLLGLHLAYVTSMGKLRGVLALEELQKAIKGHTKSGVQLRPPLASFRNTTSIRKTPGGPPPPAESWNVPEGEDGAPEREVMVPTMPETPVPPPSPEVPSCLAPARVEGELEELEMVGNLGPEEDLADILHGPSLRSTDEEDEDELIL
* hit, by the source's call; i = inactive; / = no result shown. Sampled rows, rich in hits. Any-hit rate of the full collection: about 1.3%.

SMILES	ANO1 activ	DAGLB inh	MT1-MMP act inh	TMEM16A inh	TMEM16A reconf	HEK293 Ca mobil	Parental YFP cnt	ClC-1 inh
CCCOc1ncnc2c1[nH]c1ccccc12	i	0	10	i	/	/	/	/
CC(C)(C)C(=O)Nc1cc(S(=O)(=O)Nc2ccc(Cl)cc2)ccc1Cl	i	-7	0	25*	36%*	i	-1.4	-8
Cc1ccc(C(C)(C)C)cc1S(=O)(=O)Nc1nc2ccccc2nc1Cl	i	15	-7	100*	40%*	i	-1.1	-12
CCc1nnc(NC(=O)c2cccc(S(=O)(=O)N(C)c3ccccc3)c2)s1	i	-3	-3	i	/	/	/	/
COc1ccc(-c2csc(NC(=O)CSc3nc(SC)ns3)n2)cc1	i	-9	2	100*	21%*	i	-1	-6
Cc1cc(C)c(NC(=O)COC(=O)c2cccc3c2C(=O)c2ccccc2C3=O)c(C)c1	i	0	-7	i	/	/	/	/
Cc1cc(=O)n2nc(N3CCCC(C(=O)NCCCN4C(C)CCCC4C)C3)sc2n1 (stereo not given)	/	3	-3	/	/	/	/	/
CCCCOCCCNC(=O)c1c(-c2ccccc2)noc1C	i	0	6	25*	i	i	-1.2	-15
NC(N)=N/N=C/c1ccc2cccc(OCc3ccccc3)c2n1	i	3	-2	25*	i	i	-1	-14
CCN(CC)S(=O)(=O)c1cc(NS(=O)(=O)c2cccc(Cl)c2)ccc1C	i	-1	-2	25*	28%*	i	-1	-10
O=C(O)C1=CCC(c2ccc(Cl)c(Cl)c2)N(S(=O)(=O)c2ccc(F)cc2)C1c1cccc(F)c1 (stereo not given)	/	/	3	/	/	/	/	/
CCNC(=O)C1CCCN(C(=O)c2ccc(C#N)cc2)CC1 (stereo not given)	/	/	-1	/	/	/	/	/
Cc1ccn2c(NCc3ccccc3)c(-c3cccs3)nc2c1	i	1	2	i	/	/	/	/
CCOc1ccc(-c2nnn(CC(=O)c3ccc4c(c3)OCCO4)n2)cc1OCC	i	-8	0	25*	18%*	i	-1	-10
CC(=O)N1C(=O)C(=C2C=C(C)OC(C)=C2)c2ccccc21	i	0	8	i	28%*	i	-0.85	0
Cn1c(SCC(=O)Nc2ccc3c(c2)n(C)c(=O)n3C)nnc1-c1ccncc1	i	-4	2	i	i	i	-1.2	-2
CCCCC1(C)OC(=O)C(=Cc2ccc(N(C)C)cc2)C(=O)O1 (stereo not given)	i	2	2	i	22%*	i	-0.88	-12
Cc1cccc(C)c1C(O)c1ncc(-c2ccccc2Cl)[nH]1 (stereo not given)	/	/	0	/	/	/	/	/
COCC(C)n1c(C)cc(C(=O)COC(=O)c2oc3ccccc3c2C)c1C (stereo not given)	i	-4	1	100*	26%*	i	-0.89	-13
Cc1cccc(NC(=O)CCCCCN2C(=O)[C@@H]3Cc4ccccc4CN3C2=O)c1	i	-4	1	i	/	/	/	/
CCOC(=O)c1nnn(-c2nonc2-n2cccc2)c1CCl	i	3	3	i	/	/	/	/
CCOC(=O)c1csc(-c2csc(CCNC(=O)c3ccccc3)n2)n1	/	0	4	/	/	/	/	/
CCN1C(=O)[C@H]2[C@@H](c3ccc(OC)cc3)N[C@]3(CCCN(Cc4ccc(C)cc4)C3=O)[C@H]2C1=O	/	2	26	/	/	/	/	/
CCCCn1nnnc1C1(C)CCC(=O)N1CCCN1CCOCC1 (stereo not given)	/	/	5	/	/	/	/	/
CC(C)NC(=O)C1(C)CSCC(=O)N1CCCN1CCOCC1 (stereo not given)	/	/	0	/	/	/	/	/
SMILES	ANO1 activ	DAGLB inh	MT1-MMP act inh	TMEM16A inh	TMEM16A reconf	HEK293 Ca mobil	Parental YFP cnt	ClC-1 inh
CCOC(=O)c1c(CN2CCNCC2)nc2ccc(Cl)cc2c1-c1ccccc1	i	0	-13	/	/	/	/	/
N#Cc1c(NC(=O)CN2CCCCC2)sc2c1CCC2	i	-2	2	i	/	/	/	/
COc1ccccc1NC(=O)C(C)OC(=O)C1CC(=O)N(c2ccc3c(c2)OCCO3)C1 (stereo not given)	i	-2	-5	i	/	/	/	/
O=C(COc1ccc2ccccc2c1)Nc1ccncc1	i	-2	0	25*	i	i	-0.95	-22
O=S(=O)(NCC(c1cccs1)N1CCc2ccccc2C1)c1ccccc1 (stereo not given)	i	-5	1	i	35%*	i	-1.1	-4
COCCSc1nnc(NC(=O)Cc2ccc(OC)c(OC)c2)s1	i	0	9	i	/	/	/	/
COCCn1c(N)c(N(Cc2ccccc2)C(=O)c2ccc(-c3ccc(Cl)cc3)o2)c(=O)[nH]c1=O	i	6	4	i	/	/	/	/
Cc1cc(C)c(S(=O)(=O)Nc2ccc3c4c(cccc24)CC3)c(C)c1	i	-5	5	100*	i	i	-1.1	-10
COc1ccc(NC(=O)c2ccccc2NS(=O)(=O)c2ccc(C)cc2)c([N+](=O)[O-])c1	i	5	1	i	/	/	/	/
CCc1ccc(CN(C)C(=O)c2cc(COc3cccc4cnccc34)on2)cc1	i	0	4	100*	22%*	i	-1.3	-22
CCOc1ccc(S(=O)(=O)Nc2cc(Cl)ccc2O)cc1	i	-1	0	100*	36%*	i	-0.9	-19
CC(=O)c1cccc(-c2ccnc3c2CC(C(=O)Nc2ccc(C(C)C)cc2)O3)c1 (stereo not given)	/	/	6	/	/	/	/	/
CC(C)N(C(=O)[C@H]1C[C@H](CC(=O)NCC23CC4CC(CC(C4)C2)C3)C(=O)N2CCc3c([nH]c4cc(CCC(=O)N(C)C)ccc34)[C@]12C)C(C)C	/	8	-11	/	/	/	/	/
CC(=O)C1=CCC(c2ccccc2)N(Cc2ccccc2)C1 (stereo not given)	/	/	-6	/	/	/	/	/
CC(C)(C)OC(=O)N1CCN(c2ccc(CNC(=O)c3ccc(Cl)cc3)cc2)CC1	i	-3	4	100*	22%*	i	-1.1	-12
CCOc1cc(/C=N/NC(=O)c2ccc(CN3CCOCC3)cc2)ccc1OCc1ccccc1	i	0	-4	25*	21%*	i	-1	-10
O=C(NCCSCc1c(F)cccc1Cl)Nc1ccccc1	i	-12	1	i	/	/	/	/
